Data published in ChEMBL document CHEMBL4371059 (J Med Chem, 2019).
pKi: −log10 of the molar value. Active and inactive are the calls of the source. The rule behind the calls is not given here.

Experiments:
[1] = biological target: T1, Sigma intracellular receptor 2 (Rattus norvegicus) (UniProt Q5U3Y7); assay: Displacement of [3H]DTG from sigma2 receptor in rat liver membranes at 1 uM after 120 mins by scintillation counting method relative to control; assay type: cell membranes
T1 sequence (whole entry): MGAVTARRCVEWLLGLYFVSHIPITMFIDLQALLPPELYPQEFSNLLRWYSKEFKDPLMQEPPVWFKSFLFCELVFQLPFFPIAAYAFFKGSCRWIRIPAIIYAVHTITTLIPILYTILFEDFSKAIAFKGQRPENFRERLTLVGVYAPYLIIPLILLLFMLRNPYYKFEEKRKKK

T-cell [2] = assay: Inhibition of PMA/ionomycin-stimulated C57BL/6 mouse T cells activation assessed as CD44-positive cells at 5 ug/ml treated for 48 hrs starting from 12 hrs post PMA/ionomycin stimulation by flow cytometry (reference value: 9.6%); assay type: functional; parameters: scale not given: the % may be the effect or the level left
T-cell [3] = assay: Anti-inflammatory activity in PMA/ionomycin-stimulated human PBMC-derived T cells assessed as reduction in IFNgamma production at 5 ug/ml treated for 48 hrs starting from 12 hrs post PMA/ionomycin stimulation by flow cytometry; assay type: functional, cell-based
In short: (§1)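 PBMC were prepared from heparinized blood of healthy donors by Ficoll gradient, and DC or T cells were negatively enriched with magnetic kits. Cells were activated 12 h with PMA (5 ng/ml) plus ionomycin (500 ng/ml), then cultured 48 h with compound or PBS. Flow cytometry was gated on HLA-DR⁺CD11c⁺ for DC and CD3⁺ for T cells, with intracellular IFN-γ; n=3 donors.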

Mus musculus [4] = assay: (§2) Anti-inflammatory activity against C57BL/6 mouse model of MOG-induced autoimmune encephalomyelitis assessed as CD45-positive leukocytes at 100 uL of 20 uM solution administered ip starting from day 1 post immunization and measured 9 to 16 days post Mycobacterium tuberculosis H37Ra/MOG immunization by flow cytometry (reference value: 4.4%); assay type: functional
In short: (§3)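 C57BL/6 wild-type mice, 8–12 weeks old, were kept under SPF conditions and immunized with MOG peptide. From day 1 after immunization they received a daily ip injection of 100 µl of a 20 µM solution; controls received PBS. Clinical signs were checked daily. Tissues were taken at disease peak, days 12–15 after immunization.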

T-cell [5] = assay: Inhibition of PMA/ionomycin-stimulated C57BL/6 mouse T cells activation assessed as CD69-positive cells at 5 ug/ml treated for 48 hrs starting from 12 hrs post PMA/ionomycin stimulation by flow cytometry (reference value: 37.2%); assay type: functional; parameters: scale not given: the % may be the effect or the level left
Mus musculus [6] = assay: as §2, with “inhibition of development of clinical symptoms” for “CD45-positive leukocytes”, “immunization” for “immunization by flow cytometry (reference value: 4.4%)”; assay type: functional, organism-based; in short: as §3
Dendritic cell [7] = assay: Anti-inflammatory activity in PMA/ionomycin-stimulated human PBMC-derived dendritic cells assessed as reduction in IFNgamma production at 5 ug/ml treated for 48 hrs starting from 12 hrs post PMA/ionomycin stimulation by flow cytometry; assay type: functional, cell-based; in short: as §1
Mus musculus [8] = assay: as §2, with “reduction in immune cell infiltration in to lumbar spinal cord” for “CD45-positive leukocytes”, “hematoxylin and eosin staining based microscopic method” for “flow cytometry (reference value: 4.4%)”; assay type: functional, organism-based; in short: as §3
Mus musculus [9] = assay: as §2, with “reduction in TH17 cell population in lumbar spinal cord” for “CD45-positive leukocytes”, “immunofluorescence microscopic method” for “flow cytometry (reference value: 4.4%)”; assay type: functional, organism-based; in short: as §3
Mus musculus [10] = assay: as §2, with “reduction in inflammatory foci in lumbar spinal cord” for “CD45-positive leukocytes”, “hematoxylin and eosin staining based microscopic method” for “flow cytometry (reference value: 4.4%)”; assay type: functional, organism-based; in short: as §3
Dendritic cell [11] = assay: Immunomodulatory activity in PMA/ionomycin-stimulated human PBMC-derived dendritic cells assessed as increase in IL-10 production at 5 ug/ml treated for 48 hrs starting from 12 hrs post PMA/ionomycin stimulation; assay type: functional, cell-based
In short: (§4)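 Human PBMC-derived cells from healthy donors were activated with PMA (5 ng/ml) plus ionomycin (500 ng/ml), then cultured with compound or PBS. Cytokines were quantified in the culture supernatants; n=3 donors.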

T-cell [12] = assay: Immunomodulatory activity in PMA/ionomycin-stimulated human PBMC-derived T cells assessed as increase in IL-10 production at 5 ug/ml treated for 48 hrs starting from 12 hrs post PMA/ionomycin stimulation; assay type: functional, cell-based; in short: as §4
T-cell [13] = assay: Immunomodulatory activity in PMA/ionomycin-stimulated C57BL/6 mouse T cells assessed as increase in IL-10 production at 5 ug/ml treated for 48 hrs starting from 12 hrs post PMA/ionomycin stimulation; assay type: functional, cell-based
In short: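 Mouse lymph-node T cells were activated 12 h with PMA (5 ng/ml) plus ionomycin (500 ng/ml), then cultured 48 h with compound or PBS. Secreted cytokines were measured in the culture supernatants; n=5 mice per group.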

Dendritic cell [14] = assay: Immunomodulatory activity in PMA/ionomycin-stimulated C57BL/6 mouse bone marrow derived dendritic cells assessed as increase in IL-10 production at 5 ug/ml treated for 48 hrs starting from 12 hrs post PMA/ionomycin stimulation; assay type: functional, cell-based
T-cell [15] = assay: Anti-inflammatory activity in PMA/ionomycin-stimulated C57BL/6 mouse T cells assessed as reduction in IFNgamma production at 5 ug/ml treated for 48 hrs starting from 12 hrs post PMA/ionomycin stimulation by flow cytometry; assay type: functional, cell-based
In short: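 Total T cells were isolated from wild-type mouse lymph nodes with a Pan T cell kit. Cells were activated 12 h with PMA (5 ng/ml) plus ionomycin (500 ng/ml), then cultured 48 h with compound or PBS. Analysis was by flow cytometry gated on CD3, with intracellular IFN-γ after permeabilization; n=5 mice.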

Dendritic cell [16] = assay: Anti-inflammatory activity in PMA/ionomycin-stimulated C57BL/6 mouse bone marrow derived dendritic cells assessed as reduction in IFNgamma production at 5 ug/ml treated for 48 hrs starting from 12 hrs post PMA/ionomycin stimulation by flow cytometry; assay type: functional, cell-based
In short: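 Bone marrow from tibias and femurs was cultured 9 days with GM-CSF (150 U/ml) and IL-4 (75 U/ml). From day 7 to day 9, cells were stimulated with PMA (5 ng/ml) plus ionomycin (500 ng/ml) with or without compound. On day 9, cells were gated on MHC-II⁺CD11c⁺ and stained for intracellular IFN-γ; n=5 mice.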

[17] = biological target: T2, Sigma intracellular receptor 2 (Rattus norvegicus, UniProt Q5U3Y7); assay: Displacement of [3H]DTG from sigma2 receptor in rat liver membranes after 120 mins by scintillation counting method; assay type: cell membranes
T2 sequence (Q5U3Y7 whole entry): T1 sequence (whole entry)

`CN1CCN(C(=O)Cc2ccc(Cl)c(Cl)c2)[C@H]2[C@@H]1CCC[C@@H]2N1CCCC1` was tested, and the inhibition [1] was 4%.
In the case of `O=C(Cc1ccc(Cl)c(Cl)c1)N1CCN[C@H]2CCC[C@H](N3CCCC3)[C@H]21` (racemic), the Activity (T-cell [2]) was 7.6%, the Activity (T-cell [3]) was “inactive” and the inhibition [1] was 5%. The Activity (Mus musculus [4]) was 0.5%, the Activity (T-cell [5]) was 25.6% and the inhibition (Mus musculus [6]) was “Active”. The Activity (Dendritic cell [7]) was “inactive”, the Activity (Mus musculus [8]) was “Active” and the Activity (Mus musculus [9]) was “Active”. For the same molecule, the Activity (Mus musculus [10]) was “Active”.
With `O=C(Cc1ccc(Cl)c(Cl)c1)N1CCN(Cc2cn(CCF)nn2)[C@H]2CCC[C@H](N3CCCC3)[C@H]21` (racemic) the Activity (T-cell [2]) was 10.4%, the Activity (T-cell [3]) was “Active” and the inhibition [1] was 0%. The Activity (Mus musculus [4]) was 0.2%, the Activity (Dendritic cell [11]) was “Active” and the Activity (T-cell [5]) was 14.8%. The inhibition (Mus musculus [6]) was “Active”, the Activity (T-cell [12]) was “Active” and the Activity (Dendritic cell [7]) was “Active”. The Activity (T-cell [13]) was “Active”, the Activity (Dendritic cell [14]) was “Active” and the Activity (T-cell [15]) was “Active”. The Activity (Mus musculus [8]) was “Active”, the Activity (Dendritic cell [16]) was “Active” and the Activity (Mus musculus [9]) was “Active”. For the same molecule, the Activity (Mus musculus [10]) was “Active”.
With `CCCCN1CCN(C(=O)Cc2ccc(Cl)c(Cl)c2)[C@@H]2[C@@H](N3CCCC3)CCC[C@@H]21` (racemic) the pKi [17] was 5.89.
For `CCCN1CCN(C(=O)Cc2ccc(Cl)c(Cl)c2)[C@@H]2[C@@H](N3CCCC3)CCC[C@@H]21` (racemic), the pKi [17] was 5.62.
`CC(C)(C)OC(=O)N1CCN(C(=O)Cc2ccc(Cl)c(Cl)c2)[C@@H]2[C@@H](N3CCCC3)CCC[C@@H]21` (racemic) showed an inhibition [1] of 16%.
Work on `COC(=O)N1CCN(C(=O)Cc2ccc(Cl)c(Cl)c2)[C@@H]2[C@@H](N3CCCC3)CCC[C@@H]21` (racemic) yielded an inhibition [1] of 8%.
`O=C(Cc1ccc(Cl)c(Cl)c1)N1CCN(CCCCF)[C@H]2CCC[C@H](N3CCCC3)[C@H]21` (racemic) gave an inhibition [1] of 8%.
`O=C(Cc1ccc(Cl)c(Cl)c1)N1CCN(CCF)[C@H]2CCC[C@H](N3CCCC3)[C@H]21` (racemic) gave an inhibition [1] of 3%.
With `O=C(Cc1ccc(Cl)c(Cl)c1)N1CCN(Cc2ccc(F)cc2)[C@H]2CCC[C@H](N3CCCC3)[C@H]21` (racemic) the inhibition [1] was 0%.
Molecule `CCN1CCN(C(=O)Cc2ccc(Cl)c(Cl)c2)[C@H]2[C@@H]1CCC[C@@H]2N1CCCC1` (relative stereo) has an inhibition [1] of 16%.
Work on `O=C(Cc1ccc(Cl)c(Cl)c1)N1CCN(C(=O)COCCF)[C@H]2CCC[C@H](N3CCCC3)[C@H]21` (relative stereo) yielded an inhibition [1] of 0%.
